Data published in ChEMBL document CHEMBL4627351, “Synthesis, biological evaluation and structure-activity relationships of 5-arylidene tetramic acids with antibacterial activity against methicillin-resistant Staphylococcus aureus” (Bioorg Med Chem Lett, 2020).
Converted amounts (≈) assume the structure as drawn.

Tests used:
Staphylococcus aureus [1] = experiment: Antibacterial activity against methicillin-resistant Staphylococcus aureus ATCC 43300 assessed as reduction in bacterial growth at 32 ug/ml by CLSI protocol based broth microdilution method relative to control; format: functional
Summary of the method: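 Primary single-concentration broth screen at 32 µg/mL in duplicate (n = 2) against MRSA ATCC 43300. Mean % growth inhibition was calculated relative to growth and media controls.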

Erythrocyte = experiment: Hemolytic activity against human RBC; format: ADME, cell-based
Staphylococcus aureus [2] = experiment: Antibacterial activity against methicillin-resistant Staphylococcus aureus ATCC 43300 assessed as reduction in bacterial growth by CLSI protocol based broth microdilution method; format: functional
Summary of the method: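 Dose-response broth assay in duplicate, 8 points from 0.25 to 32 µg/mL, against MRSA ATCC 43300, with a positive antibiotic control. MIC is the lowest concentration giving full growth inhibition, per CLSI guidelines.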

[3] = Cytotoxicity against human HEK293 cells; format: cell-based

| SMILES | inhibition at 32 µg/mL (Staphylococcus aureus [1]) [%] | HC10 (Erythrocyte) [µg/mL] | MIC (Staphylococcus aureus [2]) [µg/mL] | CC50 [3] [µg/mL] |
| --- | --- | --- | --- | --- |
| CC(=O)N1C(=O)C(C(=O)c2ccccc2)=C(O)/C1=C/c1ccccc1 | 73.1 to 99.2 |  |  |  |
| CC(=O)C1=C(O)/C(=C/c2ccc([N+](=O)[O-])cc2)N(C(C)=O)C1=O | 38.6 |  |  |  |
| CCCCCCCCCCCCCC(=O)C1=C(O)/C(=C/c2ccccc2)N(C(C)=O)C1=O |  | > 32 | 4 (≈ 9.1 µM) | > 32 |
| CCCCCCCCCC(=O)C1=C(O)/C(=C/c2ccccc2)N(C(C)=O)C1=O |  | 20.4 | 4 (≈ 10.4 µM) | > 32 |
| CC(=O)C1=C(O)/C(=C/c2ccccc2)N(C(C)=O)C1=O | 22.9 to 25.5 | > 32 | > 32 | > 32 |
| CCCC(=O)C1=C(O)/C(=C/c2ccc(OC)cc2)N(C(C)=O)C1=O | 73.1 to 99.2 | > 32 | 32 (≈ 97.2 µM) | > 32 |
| CCCCCCCC(=O)C1=C(O)/C(=C/c2ccccc2)N(C(C)=O)C1=O |  | > 32 | 4 (≈ 11.3 µM) | > 32 |
| CCCC(=O)C1=C(O)/C(=C/c2ccccc2)N(C(C)=O)C1=O | 73.1 to 99.2 | > 32 | 32 (≈ 107 µM) | > 32 |
| CC(=O)C1=C(O)/C(=C/c2ccc(C(F)(F)F)cc2)N(C(C)=O)C1=O | 61.7 | > 32 | > 32 | > 32 |
| CC(=O)C1=C(O)/C(=C/c2ccc(Cl)cc2)N(C(C)=O)C1=O | 45.1 |  |  |  |
| CCCCCCCCCCCCCCCC(=O)C1=C(O)/C(=C/c2ccccc2)N(C(C)=O)C1=O |  | > 32 | 4 (≈ 8.55 µM) | > 32 |
